From ChEMBL document CHEMBL4513216, “Probing the Open Global Health Chemical Diversity Library for Multistage-Active Starting Points for Next-Generation Antimalarials” (ACS Infect Dis, 2020)

experiment: Toxicity liver stage against HepG2, at 10uM; type: cell-based; parameters: test concentration 10 uM, cell line HepG2-A16-CD81EGFP; conditions: human, HepG2-A16-CD81EGFP cells; read-out: INHIBITION
Outline: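 Uninfected HepG2-A16-CD81EGFP cells, 3 × 10^3 per well, 1536-well, plated on prespotted compound at 10 μM final, parasite-free screening media added to match infected plates; puromycin 10 μM positive, DMSO 0.5% negative; run in parallel with 48 h PbLuc assay at 37 °C, 5% CO2; viability by CellTiter-Glo luminescence, normalized to controls.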

| SMILES | cytotoxicity at 10 µM |
| --- | --- |
| CCC(=O)N1CCCc2c(cnn2C)C1 | 3.12% |
| c1cc(-c2nnc([C@H]3CCN(C4CCCCC4)C3)o2)ccn1 | -102% |
| CCCS(=O)(=O)N1Cc2c(ncn2Cc2ccccc2)C[C@H]1C(=O)OC | 0.434% |
| O[C@H]1CC[C@@H](Cc2cc(-c3ccccn3)on2)O[C@@H]1CNCC1CC1 | -4.05% |
| O=S1(=O)c2ccccc2C(O)CN1CCO (centres undefined) | 2.37% |
| Cc1nnc(C2CCN(C(=O)c3ccc4[nH]ccc4c3)CC2)s1 | 15% |
| Fc1ccc2c(c1)C1(CCNCC1)CC2OCC1CC1 (centres undefined) | 4.92% |
| CCS(=O)(=O)N1CCc2cc(C(=O)N(C)C)c(NCC3CC3)nc2CC1 | 0.0623% |
| Cc1ccc(C(=O)N2CCc3ncnc(-c4cnn(C)c4)c3CC2)o1 | 2.11% |
| N#Cc1ccc(C(=O)N2C[C@H](OCc3cccnc3)[C@H]3COC[C@H]32)cc1 | 5.38% |
| COCC(=O)N1CCN(C)c2ncccc2C1 | -3.1% |
| Cc1ncoc1C(=O)N1C[C@@H]2COC[C@]2(c2nnc(C3CC3)o2)C1 | -2.08% |
| Cc1cccn2c(=O)cc(OC(=O)c3ccc(OC(C)C)cc3)nc12 | 10% |
| CCOc1cc(-c2cc(=O)n3c(n2)CCCCC3)ccc1O | 1.32% |
| COc1ccc(S(=O)(=O)N2CCCC3(CCCN3S(C)(=O)=O)C2)cc1 (centres undefined) | -0.908% |
| Cc1noc(C)c1CN1CCOC2(CCCN(c3nccs3)C2)C1 (centres undefined) | 2.39% |
| CCc1ncnc2c1CCN(C(=O)Cc1ccccn1)CC2 | -8.75% |
| Cc1c(Cl)c(C(=O)NCc2ccc(F)cc2)nn1C | -2.26% |
| CCc1cc(=O)n(CC(=O)NCC2CCCO2)c(-c2cccc(F)c2)n1 (centres undefined) | -1.61% |
| CC(Cn1cccn1)NC(=O)c1cc(C2CC2)nc2c1cnn2C (centres undefined) | 0.351% |
| Cc1ncc(C(=O)N2CCOC(C(=O)N3CCCCC3)C2)c(C)n1 (centres undefined) | 1.14% |
| Cc1nc(O)cc([C@@H]2CN(S(=O)(=O)N(C)C)C[C@H]2c2ccccc2F)n1 | 5.8% |

| SMILES | cytotoxicity at 10 µM |
| --- | --- |
| COc1ccc(OCCc2cc(C3CNCCO3)nn2C)cc1 (centres undefined) | 7.13% |
| Cc1cc(NCCNS(=O)(=O)c2cn(C)nc2C)c2ccccc2n1 | 1.78% |
| CN1CCCC1c1ccnc(-c2ccccn2)n1 (centres undefined) | -5.26% |
| CC(C)(C)OC(=O)N1CCN(c2ccc(F)cc2)CC1C(=O)O (centres undefined) | -1.73% |
| CN(C)C(=O)C1(C)CN(Cc2cn(C)c3ccc(F)cc23)CCO1 (centres undefined) | 4.57% |
| CNC(=O)CN1CCOC(c2cccc(N)n2)C1 (centres undefined) | -5.22% |
| Cc1noc(C)c1-c1ccc(C2CCCN2C(=O)c2cccnc2)nc1 (centres undefined) | 4.7% |
| CNC(=O)c1ccc(C2CN(C(=O)c3scnc3C)CCO2)nc1 (centres undefined) | 19.7% |
| Cc1ccc2cc(CNCCCN3CCOCC3)c(=O)[nH]c2c1C | -10.1% |
| Cc1cc(C)c2ncc(C#N)c(NC3CCN(CC(N)=O)CC3)c2c1 | -4.38% |
| CC(NC(=O)N1CCS(=O)(=O)CC1)c1c(F)cccc1Cl (centres undefined) | 3.54% |
| CC(C)(CNc1ccccc1S(=O)(=O)C(F)F)N1CCOCC1 | 12.2% |
| COCCN1CC(C(=O)NCc2ccc(C)s2)CC1=O (centres undefined) | 5.27% |
| CCCN(Cc1cnn(C)c1)S(=O)(=O)c1cc(C)cc(F)c1 | 16.2% |
| CN(C)c1ncccc1CNCc1cccc(O)c1 | 5.05% |
| CC(O)c1cnn(-c2ccccc2)c1 (centres undefined) | -1.55% |
| O=C(CN1CCCS1(=O)=O)Nc1ccc(OC2CCCC2)cc1 | -7.31% |
| CNC(=O)NC(=O)CN(C)C(c1cccnc1)c1ccc(F)cc1F (centres undefined) | 5.3% |
| CCCC(=O)NC(Cc1ccc(C)cc1)c1ccccn1 (centres undefined) | -2.25% |
| Cc1ccc(-c2nc(C(=O)N(C)CC(=O)N3CCCC3)cs2)c(C)c1 | -2.28% |
| CN(Cc1nc(C(C)(C)C)no1)C1CCS(=O)(=O)C1 (centres undefined) | 15.2% |
| Cc1csc(C2CCCN(C(=O)c3cnn4ccc(C)nc34)C2)n1 (centres undefined) | 2.56% |

| SMILES | cytotoxicity at 10 µM |
| --- | --- |
| CCOC(=O)c1ccc(CNC(=O)c2ccc(C)nc2)o1 | 10.6% |
| Cn1c(C2CC2)nc2cc(NC(=O)C3CCOC3)ccc21 (centres undefined) | 3.09% |
| CCCn1cc(NC(=O)c2ccc(S(C)(=O)=O)cc2)ccc1=O | -13.1% |
| Cc1ccc(C(N)=O)cc1NCCOc1cccc(C#N)c1 | 2.87% |
| O=C1CC2(CCCC2)C(=O)N1CC(O)COCc1ccccc1F (centres undefined) | 0.927% |
| CC(C)(CC(=O)Nc1cccc(Oc2ccccn2)c1)C(=O)O | -17.6% |
| O=C(CS(=O)(=O)Cc1ccc(F)cc1)NCc1ccccc1F | 5.96% |
| CC(C)C1CN(S(=O)(=O)c2ccc(C#N)cc2)CCS1 (centres undefined) | 6.88% |
| CCOCc1nnc(NCc2ccsc2)o1 | -0.432% |
| CN1C(=O)CCc2cc(NC(=O)C3CC(=O)N(CC4CC4)C3)ccc21 (centres undefined) | -12.2% |
| Cc1noc(-c2ccnc(N3CCCN(C4CCOCC4)CC3)c2)n1 | -2.85% |
| Cn1ccc(NC2CCN(C3CC3)C2=O)n1 (centres undefined) | 7.31% |
| COCCN(Cc1cccs1)C(=O)C1CCCN(C(N)=O)C1 (centres undefined) | 6.4% |
| Cc1ncsc1CNC(=O)CCN1CCN(c2ccccn2)CC1 | 2.31% |
| COc1cccc2c1N(S(=O)(=O)c1cc(C(=O)O)cs1)CCC2 | -1.95% |
| CC1CN(C)CCN1Cc1cccc(C(=O)NCc2ccco2)c1 (centres undefined) | 3.33% |
| Cc1nc(-c2cccc(C(=O)N(C)CC(C)O)c2)cs1 (centres undefined) | 2.68% |
| NC(=O)C1CCN(CCCNC(=O)Nc2nncs2)CC1 | -0.165% |
| c1cncc(-c2nc3c(c(NCC4(c5ccncc5)CC4)n2)CCC3)c1 | 7.77% |
| COCC(NC(=O)NCc1cccc(C#N)c1)c1ccco1 (centres undefined) | 2.7% |
| Cn1cccc(NC(=O)N2CCC(CSc3ccccc3)C2)c1=O (centres undefined) | 40.2% |
| Cc1nc(CC(C)C)sc1C(=O)N1CCC(C2(C)OCCO2)CC1 | 4.21% |

| SMILES | cytotoxicity at 10 µM |
| --- | --- |
| COc1ccccc1OCCN1CCCC(c2noc(C3CC3)n2)C1 (centres undefined) | 1.26% |
| COCC(NC(=O)c1cnn(C)c1)c1cccc(C(F)(F)F)c1 (centres undefined) | 1.73% |
| CCn1nc(CC(C)C)cc1C(=O)NCCCN1CCOCC1 | 1.6% |
| CC(C)c1nccn1CC(=O)Nc1ccnn1C(C)C(C)C (centres undefined) | 1.11% |
| O=C1CC2(CCN(Cc3ncc[nH]3)CC2)CN1Cc1cc(F)cc(F)c1 | -5.53% |
| Cc1ccc([C@@H]2CN(C(=O)c3ccon3)C[C@H]2NC(=O)C2CC2)cc1 | 1.08% |
| CCCc1cc(C(=O)N2CCC3(CC2)CN(CCN(C)C)C(=O)O3)no1 | 14.1% |
| O=C(O)[C@@H]1CN(CC(=O)N2CCCCCC2)C[C@H]1c1ccc(F)cc1 | -3.24% |
| Cc1ncsc1CCN(C)C(=O)CN1CC2(CCNCC2)OC1=O | -7.33% |
| CCCc1cc(N2CCC(NCC3(O)CCN(C)CC3)CC2)nc(C)n1 | -16.1% |
| CC(C)c1cc(C(=O)N2CCCN(CCCc3ccccc3)CC2)[nH]n1 | 0.271% |
| CCN(Cc1cnn(C)c1)C[C@H]1CC[C@@H](Cc2ccc(CO)cc2)O1 | 5.95% |
| CN(C)c1ccc(C(=O)N2Cc3cnc(C(C)(C)C)nc3C2)cc1 | -5.51% |
| CN1CC2(CCN(C(=O)c3ccc(-n4cnnc4)cc3Cl)CC2)OC1=O | 4.03% |
| Cn1c(CCNC(=O)CC[C@@H]2CCCN3CCCC[C@H]23)n[nH]c1=O | 4.13% |
| CN1CC2(CCN(C(=O)c3ccc4nonc4c3)CC2)CC1=O | 0.873% |
| c1cc2c(cc1CN1CCC(Cc3noc(C4CC4)n3)CC1)OCCO2 | 14.9% |
| CCCN(CCc1ccccc1)C(=O)c1ccccc1NCC(=O)O | 7.38% |
| CCn1cnnc1CCNC(=O)C1COc2ccc(OC)cc2C1 (centres undefined) | -1.31% |
| CC(C)c1nc(CCN(C)C(=O)C2COc3ccccc3C2)no1 (centres undefined) | 4.31% |
| N[C@@H]1c2ccccc2C2(CCN(C(=O)c3ccccc3O)CC2)[C@H]1O | 6.38% |
| Cc1ncc(S(C)(=O)=O)c(C2CCCNC2)n1 (centres undefined) | 1.17% |

| SMILES | cytotoxicity at 10 µM |
| --- | --- |
| CC(NC(=O)c1ccoc1)c1ccc2c(c1)CCC(=O)N2 (centres undefined) | -1.36% |
| CCc1noc(C(C)N2CCN(CCOCC(F)(F)F)CC2)n1 (centres undefined) | -9.45% |
| O=C1C(NCc2nnc3n2CCCC3)CCN1c1ccccc1F (centres undefined) | -4.92% |
| O=C(NCc1nn(-c2ccccc2)c2c1CCC2)NC1CCOCC1 | -8.72% |
| Cc1oncc1C(=O)NCc1ccnc(OCC(F)(F)F)c1 | -3.39% |
| CN1CCC/C1=N\S(=O)(=O)c1ccc(NC(=O)Cc2cccs2)cc1 | -10.6% |
| CNS(=O)(=O)c1ccc(CNC(=O)c2c(C)oc(C)c2C)cc1 | -17.1% |
| O=C(CCc1ccncc1)NCc1csc(Br)c1 | -15.5% |
| CCc1noc(CNC2CCCN(Cc3noc(C4CC4)n3)C2)n1 (centres undefined) | -25.6% |
| COc1c(CNCC(O)c2ccc(C)cc2)c(C(C)C)nn1C (centres undefined) | -10.6% |
| COc1ccccc1-c1noc(CN2CCCC2Cn2cccn2)n1 (centres undefined) | -8.95% |
| COc1ccc(CC(=O)N2CCCC(n3cc(C)cn3)C2)cc1F (centres undefined) | 1.88% |
| Cc1nc[nH]c1CN(Cc1ccccc1F)C1CC(C)(C)NC(C)(C)C1 | -3.41% |
| O=C1CCC2(CCCN(C(=O)c3ccccn3)CC2)N1 (centres undefined) | -2.51% |
| Cc1cc(C(=O)N2CCC3(CCN3Cc3ccc(F)cc3)C2)no1 (centres undefined) | 4.29% |
| Cc1noc([C@H]2C[C@@H]3CCN(CC4CC4)C[C@H]3O2)n1 | -7.23% |
| O=C1C[C@H]2[C@@H](CCN2C(=O)Cc2ccccc2)N1Cc1cccnc1 | -3.86% |
| CC(NCc1c(C(C)C)nn(C)c1N(C)C)C(=O)NC1CCCC1 (centres undefined) | 0.966% |
| Cc1ccc(CN2C[C@@H]3CCN(Cc4cccnc4)C(=O)[C@H]3C2)s1 | 0.434% |
| O=C([C@H]1CCCO1)N1CCOC2(CCCN(c3ncccc3F)C2)C1 (some centres undefined) | 1.73% |
| Cc1ccc(CN2C[C@@H]3COC[C@@H](NS(C)(=O)=O)[C@@H]3C2)o1 | -8.52% |
